Screening data as filed in PubChem BioAssay.
GRIN3A LBD mod: modulates the human NR3A ligand-binding domain | NR3A LBD differential scanning fluorimetry, Tm shift; 0% = protein alone, 100% = glycine-bound protein | Tm shift relative to glycine control, % at 25 µM | hit rate 2.5% among 340,000;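 active means melting temperature shift of at least 10% of the positive control shift, at one fixed dose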
CHOP inh: blocks CHOP induction under ER stress. CHO-K1 CHOP-promoter luciferase, tunicamycin-induced, 15-18 h. inhibition, % at 10 µM. hit rate 3.8% among 220,000. AID 2732;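 active means compounds that reduced the stress-induced luciferase reporter signal by more than about 70% of percent inhibition, limit read from the data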
aDG glyco up: increases alpha dystroglycan glycosylation. Pro5-aDG cells, alpha-DG glycosylation AlphaScreen (IIH6); 0% Pro5, 100% B10-LARGE cell signal. activation, % at 10 µM. hit rate 0.22% among 360,000;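 active means activation of at least 8% versus controls, or a plate z-score of at least 8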;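 further: Pro5 are CHO cells carrying HIG-tagged alpha-DG that lacks glycosylation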
MPTP inh: permeability transition pore inhibition. hit rate 1.4% among 360,000. isolated mouse mitochondria, Ca2+ swelling absorbance, 30 min. inhibition, % at 10 µM. AID 602449;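 active means inhibition of 50% or more, scaled per plate between neutral and stimulator controls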
XBP1 UPR activ: adaptive UPR (XBP1) activation. CHO-XBP1 luciferase reporter, IRE1-XBP1 UPR activation, luminescence; percent of tunicamycin response, DMSO as zero. activation, % at 20 µM. hit rate 0.33% among 330,000;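 active means versus positive control, 20 µM dose yields 30% or more activation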
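Material: CHO-XBP1 cells stably carrying IRE1-XBP1-driven luciferase reporter / Amount: 1000 cells per well / Compound: 20 µM, 1% DMSO / Times: 6 h treatment, 37 °C / Detection: luciferase luminescence / Measure: % activation of reporter signal versus tunicamycin and DMSO controls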
CHOP UPR activ: apoptotic UPR (CHOP) activation; CHO-CHOP luciferase reporter, luminescence; percent of tunicamycin response over DMSO baseline; activation, % at 10 µM; hit rate 0.34% among 330,000; AID 449763;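 active means at 10 µM dose, activation of 40% or more, normalized to positive control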
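Assay system: CHO cells with stable CHOP pathway luciferase reporter; Buffer or medium: F12 plus 10% serum; Times: 16-18 h cell attachment, then 6 h compound exposure, 37 °C; Signal: luciferase luminescence; Read-out basis: percent activation relative to tunicamycin control; Control set: tunicamycin high control, DMSO low control.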
Each line names hits and unclear results; the compound was inactive in the other large screens. Rows were chosen to be rich in hits. Some 5.6% of all compounds tested hit in one or more screens of this group.

O=S(Cc1ccc(Cl)cc1)CC(O)(c1ccccc1)c1ccccc1 (stereo not given)	none
CCN(CC)S(=O)(=O)c1ccc(NC(=O)CSc2nnc(-c3ccc(F)cc3)o2)cc1	CHOP inh 94.4
CC(C)c1c(C(=O)N/N=C/c2c[nH]c3ccccc23)nnn1-c1nonc1N	GRIN3A LBD mod 38 (no result: CHOP inh)
CCC(C)N(C(=O)COC(=O)c1ccc(N)c([N+](=O)[O-])c1)C1CCS(=O)(=O)C1 (stereo not given)	none (no result: GRIN3A LBD mod, CHOP inh, XBP1 UPR activ, CHOP UPR activ)
O=C(Cc1ccc(Cl)cc1)Nc1ccc(S(=O)(=O)Nc2cnc3ccccc3n2)cc1	GRIN3A LBD mod 10.2
Cc1ccc(-c2cc(C(=O)NCc3cnn(C)c3C)c3cc(Br)ccc3n2)cc1	CHOP inh 78
Clc1cccc2c3c([nH]c12)CCNC3	none (no result: CHOP inh)
O=C(N/N=C/c1ccc2c(c1)OCO2)C1COc2ccccc2O1 (stereo not given)	none
CCCCOc1ccc(-c2nnn(CC(=O)NCCc3c[nH]c4ccccc34)n2)cc1	GRIN3A LBD mod 17, CHOP inh 79
O=S(=O)(Nc1ccc(-c2nc3ccccc3o2)cc1)c1ccccc1	none
O=C(Nc1c(-c2ccc3c(c2)OCO3)[nH][nH]c1=O)c1ccccc1	none (no result: GRIN3A LBD mod, CHOP inh, XBP1 UPR activ, CHOP UPR activ)
CCN(C(=O)COC(=O)/C=C/c1nc2ccccc2s1)c1c(N)n(Cc2ccccc2)c(=O)[nH]c1=O	none (no result: CHOP inh, XBP1 UPR activ, CHOP UPR activ)
COc1cc(C)c(CNc2cc(C)cc(C)c2)cc1C	GRIN3A LBD mod 20
CC(C)(C)C(=O)Nc1cc2nn(-c3ccccc3)nc2cc1Cl	CHOP inh 80 (no result: XBP1 UPR activ, CHOP UPR activ)
O=C(CCc1ccccc1)NNC(=O)Nc1ccc(Cl)cc1	none (no result: CHOP inh)
O=C(Nc1nnc(S(=O)(=O)N2CCCC2)s1)c1cccc([N+](=O)[O-])c1	none (no result: CHOP inh)
Cn1c(N)c(C(=O)COC(=O)c2ccc([N+](=O)[O-])o2)c(=O)n(C)c1=O	none
O=C(COC(=O)[C@@H]1CCCN1C(=O)c1cccs1)Nc1cccc(Cl)c1	none (no result: CHOP inh)
N#CC(C#N)=C1C=CC=CN1/C(=C\c1ccco1)C(=O)c1ccccc1	CHOP inh 110 (no result: XBP1 UPR activ, CHOP UPR activ)
COc1ccc(NC(=O)CN(C)S(=O)(=O)c2ccc3c(c2)CC(C)N3C(C)=O)cc1OC (stereo not given)	none (no result: CHOP inh)
CN(Cc1ccccc1)C(=O)CC(=O)N(C)Cc1ccccc1	none (no result: CHOP inh)
CN(c1cccc(NC(=O)CN(c2ccc(F)cc2)S(C)(=O)=O)c1)S(C)(=O)=O	none
Cc1ccc(-c2nc3ccccc3o2)cc1NC(=S)NC(=O)/C=C/c1ccco1	none
O=C1OC(c2ccc(F)cc2)=C/C1=C\c1ccc(O)cc1	GRIN3A LBD mod 16.6 (no result: CHOP inh)
CN(C)c1cccc(F)c1C(=O)NC(=O)Nc1ccc(Cl)cc1	GRIN3A LBD mod 11.2 (no result: CHOP inh, XBP1 UPR activ, CHOP UPR activ)
COCCCNCCCOc1ccc(C)cc1Br	none
Cc1cccc(CS(=O)(=O)c2nnc([C@H](Cc3ccccc3)NC(=O)OC(C)(C)C)o2)c1	CHOP inh 115
CC1CCCCC1NC(=O)COC(=O)COc1ccccc1F (stereo not given)	none (no result: CHOP inh)
CN(C)c1nc(=NCc2ccco2)ss1	none (no result: XBP1 UPR activ, CHOP UPR activ)
COc1ccc(C(=O)N2CCCC(Nc3ccc(C)c(C)c3)C2)cc1F (stereo not given)	GRIN3A LBD mod 16 (no result: CHOP inh)
COc1cc(NC(=O)C2CCCN(S(=O)(=O)c3ccc4[nH]c(=O)ccc4c3)C2)cc(OC)c1 (stereo not given)	GRIN3A LBD mod 11.9 (no result: CHOP inh)
COc1ccc(-c2cc(-c3ccc(Br)cc3)nc3ncnn23)cc1OC	CHOP inh 78.9
COc1ccccc1C(=O)NC(=O)COC(=O)Cn1[nH]c(=O)c2ccccc2c1=O	none (no result: CHOP inh)
C[C@H](CO)N1C[C@H](C)[C@@H](CN(C)S(=O)(=O)c2ccc(F)cc2)Oc2ccc(NC(=O)Nc3ccc(C(F)(F)F)cc3)cc2C1=O	GRIN3A LBD mod 11 (no result: CHOP inh)
C=CCn1c(NS(=O)(=O)c2ccccc2)c(S(=O)(=O)c2ccc(C)cc2)c2nc3ccccc3nc21	GRIN3A LBD mod 11 (no result: XBP1 UPR activ, CHOP UPR activ)
CN[C@H]1C[C@H]2c3cc(N4CCN(C)CC4)ccc3CCN2C(=O)[C@H]1[C@H](C)O	none (no result: GRIN3A LBD mod, CHOP inh, XBP1 UPR activ, CHOP UPR activ)
Cc1ccc(S(=O)(=O)N/N=C/c2ccc(OS(=O)(=O)c3ccc(C)c([N+](=O)[O-])c3)cc2)cc1	CHOP inh 79.9
COc1ccc(C(=O)c2ccc(Cl)cc2)cc1	none
CCCCN=Cc1c(C)[nH]n(-c2ccccc2)c1=S	none
O=C(NCc1ncc(C(F)(F)F)cc1Cl)Nc1ccccc1	none (no result: CHOP inh)
COc1cc(C(=O)Sc2ccc(C)cc2)cc(OC)c1OC	CHOP inh 82
CC(C)C(=O)Nc1nnc(CSCc2ccccc2F)s1	none
